Activity calls are given as the source filed them. The rule behind the calls is not given here.
Key:
SW480 [1] = experiment: Antiproliferative activity against human SW480 cells incubated for 72 hrs by CCK8 assay; conditions: SW480, 72 h
HCT-116 = experiment: Antiproliferative activity against human HCT116 cells incubated for 72 hrs by CCK8 assay; conditions: HCT-116, 72 h
[2] = Toxicity in BALB/C nude mouse xenografted with human SW480 cells assessed as induction of body weight loss at 50 mg/kg, ip dosed once daily for 12 consecutive days; assay type: organism-based; conditions: in vivo
In short: (§1)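 SW480 xenografts in nude mice, dosed intraperitoneally once a day for 12 consecutive days and compared with a vehicle group. Tumor growth followed over time and expressed as TGI, with data as mean ± standard deviation and significance by P value. Body weight and adverse effects were monitored throughout the study.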

Mus musculus [3] = experiment: In-vivo protac activity at cereblon/PDE6D in BALB/C nude mouse xenografted with human SW480 cells assessed as decrease in PDEdelta level at 50 mg/kg, ip dosed once daily for 12 consecutive days by immunofluorescence assay; assay type: functional, organism-based
In short: (§2)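 Tumor tissue from SW480-transplanted nude mice analysed by immunofluorescence for PDEδ, RAS and p-Akt protein expression.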

SW480 [4] = experiment: Antitumor activity against human SW480 cells xenografted in BALB/C nude mouse assessed as tumor growth inhibition at 50 mg/kg, ip dosed once daily for 12 consecutive days relative to control; assay type: functional; conditions: read-out: TGI; in short: as §1
SW480 [5] = experiment: Induction of apoptosis in human SW480 cells assessed as late apoptotic cells level at 40 uM incubated for 24 hrs by propidium iode and annexin V-FITC staining based flow cytometry (reference value: 4.46%); assay type: functional
[6] = Toxicity in BALB/C nude mouse xenografted with human SW480 cells assessed as induction of adverse effects at 50 mg/kg, ip dosed once daily for 12 consecutive days; assay type: organism-based; conditions: in vivo; in short: as §1
SW480 [7] = experiment: Induction of apoptosis in human SW480 cells assessed as necrotic cells level at 40 uM incubated for 24 hrs by propidium iode and annexin V-FITC staining based flow cytometry (reference value: 2.79%); assay type: functional
SW480 [8] = experiment: Induction of apoptosis in human SW480 cells assessed as early apoptotic cells level at 40 uM incubated for 24 hrs by propidium iode and annexin V-FITC staining based flow cytometry (reference value: 1.76%); assay type: functional
[9] = Cmax in Sprague-Dawley rat at 50 mg/kg, ip measured after 0.083 to 24 hrs by LC-MS/MS analysis; assay type: ADME, organism-based; parameters: dose 50 mg/kg, route intraperitoneal; conditions: in vivo
In short: (§3)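 Rats given the compound intraperitoneally at 50 mg/kg, with drug levels measured in plasma over time. The concentration–time profile gave half-life, Cmax and AUC.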

SW480 [10] = experiment: Induction of apoptosis in human SW480 cells assessed as early apoptotic cells level at 20 uM incubated for 24 hrs by propidium iode and annexin V-FITC staining based flow cytometry (reference value: 1.76%); assay type: functional
[11] = Tmax in Sprague-Dawley rat at 50 mg/kg, ip measured after 0.083 to 24 hrs by LC-MS/MS analysis; assay type: ADME, organism-based; conditions: in vivo; in short: as §3
MIA PaCa-2 = experiment: Antiproliferative activity against human MIAPaCa2 cells incubated for 72 hrs by CCK8 assay; assay type: functional, cell-based
Mus musculus [12] = experiment: In-vivo protac activity at cereblon/PDE6D in BALB/C nude mouse xenografted with human SW480 cells assessed as decrease in p-Akt level at 50 mg/kg, ip dosed once daily for 12 consecutive days by immunofluorescence assay; assay type: functional, organism-based; in short: as §2
[13] = AUC (0 to infinity) in Sprague-Dawley rat at 50 mg/kg, ip measured after 0.083 to 24 hrs by LC-MS/MS analysis; assay type: ADME, organism-based; parameters: dose 50 mg/kg, route intraperitoneal, time infinity; conditions: in vivo; in short: as §3
SW480 [14] = experiment: Induction of apoptosis in human SW480 cells assessed as necrotic cells level at 20 uM incubated for 24 hrs by propidium iode and annexin V-FITC staining based flow cytometry (reference value: 2.79%); assay type: functional
[15] = Permeability in human Caco2 cells; assay type: ADME, cell-based; conditions: caco-2
SW480 [16] = experiment: Antiproliferative activity against human SW480 cells incubated for 72 hrs in presence of 30 uM pomalidomide by CCK8 assay; conditions: SW480, 72 h
[17] = Clearance in Sprague-Dawley rat at 50 mg/kg, ip measured after 0.083 to 24 hrs by LC-MS/MS analysis; assay type: ADME, organism-based; conditions: in vivo; in short: as §3
SW480 [18] = experiment: Induction of apoptosis in human SW480 cells assessed as late apoptotic cells level at 20 uM incubated for 24 hrs by propidium iode and annexin V-FITC staining based flow cytometry (reference value: 4.46%); assay type: functional
[19] = Half life in Sprague-Dawley rat at 50 mg/kg, ip measured after 0.083 to 24 hrs by LC-MS/MS analysis; assay type: ADME, organism-based; conditions: in vivo; in short: as §3

Cc1ccc(-n2nc3c(=O)n(CCCC(=O)NCCOCCOCCNc4cccc5c4C(=O)N(C4CCC(=O)NC4=O)C5=O)nc(C)c3c2C)cc1 (stereo unspecified)
IC50 (SW480 [1]): 58 µM | IC50 (HCT-116): 25 µM

Cc1ccc(-n2nc3c(=O)n(CCCC(=O)NCC(C)c4ccccc4)nc(C)c3c2C)cc1 (stereo unspecified)
Activity [2]: Non-Toxic | Activity (Mus musculus [3]): inactive | inhibition in vivo at 50 mg/kg (SW480 [4]): 24% | Activity (SW480 [5]): 8.61% | Activity [6]: Non-Toxic | Activity (SW480 [7]): 2.44% | IC50 (SW480 [1]): 56 µM | IC50 (HCT-116): 74 µM | Activity (SW480 [8]): 2.49%

Cc1ccc(-n2nc3c(=O)n(CCCC(=O)NCCCCCCNc4cccc5c4C(=O)N(C4CCC(=O)NC4=O)C5=O)nc(C)c3c2C)cc1 (stereo unspecified)
IC50 (SW480 [1]): 15 µM | IC50 (HCT-116): 19 µM

Cc1ccc(-n2nc3c(=O)n(CCCC(=O)NCCCCCCCCNc4cccc5c4C(=O)N(C4CCC(=O)NC4=O)C5=O)nc(C)c3c2C)cc1 (stereo unspecified)
Activity [2]: Non-Toxic | Cmax [9]: 564 ng/mL | Activity (SW480 [10]): 36.25% | Tmax [11]: 1.67 h | Activity (Mus musculus [3]): Active | inhibition in vivo at 50 mg/kg (SW480 [4]): 43% | Activity (SW480 [5]): 2.95% | Activity [6]: Non-Toxic | Activity (SW480 [7]): 0.37% | Activity (MIA PaCa-2): Active | Activity (Mus musculus [12]): Active | AUC(0-inf) [13]: 4710 ng·h/mL | Activity (SW480 [14]): 0.9% | permeability [15]: Impermeable | IC50 (SW480 [1]): 8 µM | IC50 (SW480 [16]): 71 µM | CL/F [17]: 179 mL/min/kg | Activity (SW480 [18]): 2.06% | IC50 (HCT-116): 8 µM | half-life [19]: 5.11 h | Activity (SW480 [8]): 62.58%

Cc1ccc(-n2nc3c(=O)n(CCCC(=O)NCCCCCCCCNc4ccc5c(c4)C(=O)N(C4CCC(=O)NC4=O)C5=O)nc(C)c3c2C)cc1 (stereo unspecified)
IC50 (SW480 [1]): 7 µM

Cc1ccc(-n2nc3c(=O)n(CCCC(=O)NCCCCCCCNc4cccc5c4C(=O)N(C4CCC(=O)NC4=O)C5=O)nc(C)c3c2C)cc1 (stereo unspecified)
IC50 (SW480 [1]): 12 µM | IC50 (HCT-116): 20 µM

Cc1ccc(-n2nc3c(=O)n(CCCC(=O)NCCCOCCOCCOCCCNc4cccc5c4C(=O)N(C4CCC(=O)NC4=O)C5=O)nc(C)c3c2C)cc1 (stereo unspecified)
IC50 (SW480 [1]): 26 µM | IC50 (HCT-116): 23 µM

Cc1ccc(-n2nc3c(=O)n(CCCC(=O)NCCCNc4cccc5c4C(=O)N(C4CCC(=O)NC4=O)C5=O)nc(C)c3c2C)cc1 (stereo unspecified)
IC50 (SW480 [1]): 81 µM | IC50 (HCT-116): 68 µM

Cc1ccc(-n2nc3c(=O)n(CCCC(=O)NCCCCCNc4cccc5c4C(=O)N(C4CCC(=O)NC4=O)C5=O)nc(C)c3c2C)cc1 (stereo unspecified)
IC50 (SW480 [1]): 17 µM | IC50 (HCT-116): 32 µM

Cc1ccc(-n2nc3c(=O)n(CCCC(=O)NCCCCCCCCNc4cccc5c4C(=O)N(C4CCC(=O)N(C)C4=O)C5=O)nc(C)c3c2C)cc1 (stereo unspecified)
IC50 (SW480 [1]): 70 µM

Cc1ccc(-n2nc3c(=O)n(CCCC(=O)NCCCCNc4cccc5c4C(=O)N(C4CCC(=O)NC4=O)C5=O)nc(C)c3c2C)cc1 (stereo unspecified)
IC50 (SW480 [1]): 76 µM | IC50 (HCT-116): 51 µM

From ChEMBL document CHEMBL4616722, “Discovery of Novel PDEδ Degraders for the Treatment of KRAS Mutant Colorectal Cancer” (J Med Chem, 2020)
